Laboratory results: ChEMBL document CHEMBL2021854, “2-Aminopyrimidine based 4-aminoquinoline anti-plasmodial agents. Synthesis, biological activity, structure-activity relationship and mode of action studies” (Eur J Med Chem, 2012)

How the values were obtained:
[1] = Inhibition of beta-hematin formation assessed as Ferriprotoporphyrin IX biomineralisation at 1 mg/ml after 24 hrs; assay type: functional
Summary of the method: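 Hemin chloride (0.5 mg/ml in DMSO) mixed with 0.5 M sodium acetate buffer pH 4.4 and drug or solvent control, incubated 37 °C for 24 h. Pellet washed with DMSO to remove unreacted hemin, dissolved in 0.1 N NaOH, absorbance read at 405 nm; percent inhibition relative to control. Highest concentration tested 1 mg/ml.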

Influenza A virus [2] = assay: Antiviral activity against Influenza A virus H1N1 infected in MDCK cells assessed as inhibition of virus-induced cytopathogenicity after 4 days by colorimetric formazan-based MTS assay; assay type: functional, organism-based; conditions: 96 h
[3] = tested on: Respiratory syncytial virus; assay: Antiviral activity against Respiratory syncytial virus infected in human HeLa cells assessed as inhibition of virus-induced cytopathogenicity after 4 days; assay type: functional, organism-based; conditions: 96 h
Summary of the method: (§1)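 Confluent HEL, Vero or HeLa monolayers were inoculated with 100 CCID50 of virus in the presence of varying concentrations of compound. Cytopathicity was scored when it reached completion in untreated, virus-infected control cultures.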

[4] = Cytotoxicity against african green monkey Vero cells assessed as minimum compound concentration required to causes microscopically detectable alteration of normal cell morphology; assay type: cell-based; conditions: chlorocebus sabaeus
Summary of the method: (§2)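 Confluent, non-proliferating cell cultures were exposed to the compounds. The endpoint was the minimum concentration producing a microscopically detectable alteration of normal cell morphology.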

Influenza A virus [5] = assay: Antiviral activity against Influenza A virus H3N2 infected in MDCK cells assessed as inhibition of virus-induced cytopathogenicity after 4 days by colorimetric formazan-based MTS assay; assay type: functional, organism-based; conditions: 96 h
Human alphaherpesvirus 3 [6] = assay: Antiviral activity against […] expressing thymidine kinase infected in HEL cells assessed as reduction of virus plaque formation after 4 days; assay type: functional, cell-based; conditions: Human alphaherpesvirus 3, strain Oka vaccine, 96 h
[7] = Cytotoxicity against human HEL cells assessed as minimum compound concentration required to causes microscopically detectable alteration of normal cell morphology; assay type: cell-based; summary of the method: as §2
Plasmodium falciparum [8] = assay: Resistant factor, ratio of IC50 for chloroquine-resistant Plasmodium falciparum K1 to IC50 for chloroquine-sensitive Plasmodium falciparum 3D7; assay type: functional
Summary of the method: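 Resistance factor computed as IC50 against K1 divided by IC50 against 3D7, both from the [3H]hypoxanthine incorporation assay.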

Influenza A virus [9] = assay: Antiviral activity against Influenza A virus H1N1 infected in MDCK cells assessed as reduction visual scoring of virus-induced cytopathogenicity after 4 days; assay type: functional, organism-based; conditions: 96 h
Summary of the method: (§3)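 MDCK monolayers infected with 100 CCID50 of influenza A (H1N1 or H3N2) or influenza B, with varying compound concentrations. Cytopathicity read when untreated infected controls reached complete CPE.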

Coxsackievirus B4 [10] = assay: Antiviral activity against Coxsackie virus B4 infected in african green monkey Vero cells assessed as inhibition of virus-induced cytopathogenicity after 4 days; assay type: functional, organism-based; conditions: Enterovirus B, 96 h; summary of the method: as §1
[11] = tested on: Vesicular stomatitis virus; assay: Antiviral activity against Vesicular stomatitis virus infected in HeLa cells assessed as inhibition of virus-induced cytopathogenicity after 4 days; assay type: functional, organism-based; conditions: 96 h
Summary of the method: (§4)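 Confluent HEL or HeLa monolayers infected with 100 CCID50 of virus in the presence of varying compound concentrations.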

MDCK = assay: Cytotoxicity against MDCK cells assessed as cell viability by colorimetric formazan-based MTS assay; design: species or system Canis lupus familiaris; conditions: dog, mdck
Summary of the method: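 Cytotoxicity on MDCK cells; 50% cytotoxic concentration from cell viability measured by colorimetric formazan-based MTS assay.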

[12] = tested on: Human immunodeficiency virus 2; assay: Antiviral activity against HIV2 infected in human CEM cells assessed as inhibition of virus-induced cytopathic effect after 4 days; assay type: functional, organism-based; conditions: Human immunodeficiency virus 2, CCRF-CEM, 96 h
Summary of the method: (§5)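 CEM T-lymphocytes (~3 × 10^5 cells/ml) were infected with HIV-1 IIIB or HIV-2 ROD at ~100 CCID50, then immediately plated with a range of compound concentrations. Giant cell formation was scored microscopically after 4 days at 37 °C. Cytostatic activity was tested in parallel in uninfected CEM cells.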

Human alphaherpesvirus 1 [13] = assay: Antiviral activity against thymidine kinase-deficient acyclovir-resistant HSV1 KOS infected in HEL cells assessed as inhibition of virus-induced cytopathogenicity after 4 days; assay type: functional, organism-based; conditions: Human alphaherpesvirus 1, KOS, 96 h; summary of the method: as §4
Sindbis virus = assay: Antiviral activity against Sindbis virus infected in african green monkey Vero cells assessed as inhibition of virus-induced cytopathogenicity after 4 days; assay type: functional, organism-based; conditions: 96 h; summary of the method: as §1
Influenza B virus [14] = assay: Antiviral activity against Influenza B virus infected in MDCK cells assessed as inhibition of virus-induced cytopathogenicity after 4 days by colorimetric formazan-based MTS assay; assay type: functional, organism-based; conditions: 96 h
Felid alphaherpesvirus 1 = assay: Antiviral activity against Feline herpesvirus infected in cat CRFK cells assessed as inhibition of virus-induced cytopathic effect after 4 days by colorimetric formazan-based MTS assay; assay type: functional, organism-based; conditions: Felid alphaherpesvirus 1, CRFK, 96 h
Human betaherpesvirus 5 [15] = assay: Antiviral activity against Cytomegalovirus AD-169 infected in HEL cells assessed as inhibition of virus plaque formation after 4 days; assay type: functional, organism-based; conditions: Human betaherpesvirus 5, AD169, HEL, 96 h
[16] = Cytotoxicity against human HeLa cells assessed as minimum compound concentration required to causes microscopically detectable alteration of normal cell morphology; assay type: cell-based; summary of the method: as §2
Plasmodium falciparum [17] = assay: Antiplasmodial activity chloroquine-resistant Plasmodium falciparum K1 infected in human A+ erythrocytes assessed as inhibition of [3H]-hypoxanthine incorporation after 24 hrs by scintillation counting; assay type: functional, organism-based
[18] = tested on: Mammalian orthoreovirus 1; assay: Antiviral activity against Reovirus-1 infected in african green monkey Vero cells assessed as inhibition of virus-induced cytopathogenicity after 4 days; assay type: functional, organism-based; conditions: Mammalian orthoreovirus 1, Vero, 96 h; summary of the method: as §1
Plasmodium falciparum [19] = assay: Antiplasmodial activity chloroquine-sensitive Plasmodium falciparum 3D7 infected in human A+ erythrocytes assessed as inhibition of [3H]-hypoxanthine incorporation after 24 hrs by scintillation counting; assay type: functional, organism-based
[20] = Selectivity index, ratio of CC50 for MDCK cells to IC50 for chloroquine-resistant Plasmodium falciparum K1; assay type: functional
Summary of the method: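 Selectivity index computed as MTS-based CC50 on MDCK cells divided by IC50 against P. falciparum K1.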

Human respirovirus 3 = assay: Antiviral activity against Parainfluenza-3 virus infected in african green monkey Vero cells assessed as inhibition of virus-induced cytopathogenicity after 4 days; assay type: functional, organism-based; conditions: Human respirovirus 3, Vero, 96 h; summary of the method: as §1
[21] = Cytotoxicity against MDCK cells assessed as minimum compound concentration required to causes microscopically detectable alteration of normal cell morphology; assay type: cell-based, Canis lupus familiaris; conditions: dog; summary of the method: as §2
Human betaherpesvirus 5 [22] = assay: Antiviral activity against Human cytomegalovirus Davis infected in HEL cells assessed as inhibition of virus plaque formation after 4 days; assay type: functional, organism-based; conditions: Human betaherpesvirus 5, Davis, 96 h
Human alphaherpesvirus 3 [23] = assay: Antiviral activity against thymidine kinase-deficient […] infected in HEL cells assessed as reduction of virus plaque formation after 4 days; assay type: functional, organism-based; conditions: Human alphaherpesvirus 3, 07-1, HEL, 96 h
Human alphaherpesvirus 2 = assay: Antiviral activity against HSV2 G infected in HEL cells assessed as inhibition of virus-induced cytopathogenicity after 4 days; assay type: functional, organism-based; conditions: Human alphaherpesvirus 2, strain G, 96 h; summary of the method: as §1
[24] = tested on: Human immunodeficiency virus 1; assay: Antiviral activity against HIV1 infected in human CEM cells assessed as inhibition of virus-induced cytopathic effect after 4 days; assay type: functional, organism-based; conditions: Human immunodeficiency virus 1, CCRF-CEM, 96 h; summary of the method: as §5
[25] = Cytotoxicity against cat CRFK cells assessed as cell viability by colorimetric formazan-based MTS assay; design: species or system Felis catus; conditions: crfk
Punta Toro virus = assay: Antiviral activity against Punta Toro virus infected in african green monkey Vero cells assessed as inhibition of virus-induced cytopathogenicity after 4 days; assay type: functional, organism-based; conditions: 96 h; summary of the method: as §1
Influenza B virus [26] = assay: Antiviral activity against Influenza B virus infected in MDCK cells assessed as reduction visual scoring of virus-induced cytopathogenicity after 4 days; assay type: functional, organism-based; conditions: 96 h; summary of the method: as §3
Influenza A virus [27] = assay: Antiviral activity against Influenza A virus H3N2 infected in MDCK cells assessed as reduction visual scoring of virus-induced cytopathogenicity after 4 days; assay type: functional, organism-based; conditions: 96 h; summary of the method: as §3
[28] = tested on: Feline infectious peritonitis virus; assay: Antiviral activity against FIPV infected in cat CRFK cells assessed as inhibition of virus-induced cytopathic effect after 4 days by colorimetric formazan-based MTS assay; assay type: functional, cell-based; conditions: Alphacoronavirus 1, CRFK, 96 h
[29] = tested on: Vesicular stomatitis virus; assay: Antiviral activity against Vesicular stomatitis virus infected in HEL cells assessed as inhibition of virus-induced cytopathogenicity after 4 days; assay type: functional, organism-based; conditions: 96 h; summary of the method: as §4
Human alphaherpesvirus 1 [30] = assay: Antiviral activity against HSV1 KOS infected in HEL cells assessed as inhibition of virus-induced cytopathogenicity after 4 days; assay type: functional, organism-based; conditions: Human alphaherpesvirus 1, KOS, 96 h; summary of the method: as §4
HeLa = assay: Cytotoxicity against human HeLa cells assessed as cell viability by colorimetric formazan-based MTS assay
Coxsackievirus B4 [31] = assay: Antiviral activity against Coxsackie virus B4 infected in human HeLa cells assessed as inhibition of virus-induced cytopathogenicity after 4 days; assay type: functional, organism-based; conditions: Enterovirus B, 96 h; summary of the method: as §1

**Q.** Which inhibition [1] does the source give for `Cc1nc(NCCCNc2ccnc3cc(Cl)ccc23)nc(-c2cccc([N+](=O)[O-])c2)c1C(=O)OC(C)C` here?
**A.** 79%

**Q.** And the EC50 (Influenza A virus [2])?
**A.** > 0.16 µM

**Q.** And the EC50 [3]?
**A.** > 4 µM

**Q.** And the MCC [4]?
**A.** 100 µM

**Q.** And the EC50 (Influenza A virus [5])?
**A.** > 0.16 µM

**Q.** And the EC50 (Human alphaherpesvirus 3 [6])?
**A.** 4 µM

**Q.** What about the MCC [7] of the same compound?
**A.** 20 µM

**Q.** And the “Ratio IC50” value (Plasmodium falciparum [8])?
**A.** 0.385

**Q.** And the EC50 (Influenza A virus [9])?
**A.** > 0.16 µM

**Q.** And the EC50 (Coxsackievirus B4 [10])?
**A.** > 20 µM

**Q.** And the EC50 [11]?
**A.** > 4 µM

**Q.** And the CC50 (MDCK)?
**A.** 0.5 µM

**Q.** What about the EC50 [12] of the same compound?
**A.** > 10 µM

**Q.** And the EC50 (Human alphaherpesvirus 1 [13])?
**A.** > 4 µM

**Q.** What about the EC50 (Sindbis virus) of the same compound?
**A.** > 20 µM

**Q.** What about the EC50 (Influenza B virus [14]) of the same compound?
**A.** > 0.16 µM

**Q.** And the EC50 (Felid alphaherpesvirus 1)?
**A.** > 4 µM

**Q.** And the EC50 (Human betaherpesvirus 5 [15])?
**A.** > 4 µM

**Q.** And the MCC [16]?
**A.** 20 µM

**Q.** What about the IC50 (Plasmodium falciparum [17]) of the same compound?
**A.** 0.231 µM

**Q.** And the EC50 [18]?
**A.** > 20 µM

**Q.** And the IC50 (Plasmodium falciparum [19])?
**A.** 0.599 µM

**Q.** And the “Ratio CC50/IC50” value [20]?
**A.** 2.1

**Q.** And the EC50 (Human respirovirus 3)?
**A.** > 20 µM

**Q.** And the MCC [21]?
**A.** 800 nM

**Q.** And the EC50 (Human betaherpesvirus 5 [22])?
**A.** > 4 µM

**Q.** And the EC50 (Human alphaherpesvirus 3 [23])?
**A.** > 4 µM

**Q.** What about the EC50 (Human alphaherpesvirus 2) of the same compound?
**A.** > 4 µM

**Q.** What about the EC50 [24] of the same compound?
**A.** > 2 µM

**Q.** And the CC50 [25]?
**A.** 7.7 µM

**Q.** What about the EC50 (Punta Toro virus) of the same compound?
**A.** > 20 µM

**Q.** What about the EC50 (Influenza B virus [26]) of the same compound?
**A.** > 0.16 µM

**Q.** What about the EC50 (Influenza A virus [27]) of the same compound?
**A.** > 0.16 µM

**Q.** What about the EC50 [28] of the same compound?
**A.** > 4 µM

**Q.** What about the EC50 [29] of the same compound?
**A.** > 4 µM

**Q.** What about the EC50 (Human alphaherpesvirus 1 [30]) of the same compound?
**A.** > 4 µM

**Q.** And the CC50 (HeLa)?
**A.** 1.04 µM

**Q.** And the EC50 (Coxsackievirus B4 [31])?
**A.** > 4 µM
